Measurements: article PMC3844559 (Journal of medicinal chemistry, 2013)
No end group written: not given here. *: point of attachment. X1 = S‑(2,3-bis(palmitoyloxy)-(2R)-propyl)‑R‑cysteinyl, CCCCCCCCCCCCCCCC(=O)OC[C@H](CSC[C@H](N)C(=O)*)OC(=O)CCCCCCCCCCCCCCC

Columns and labels:
human TLR2 = human TLR2 (Homo sapiens, UniProt O60603); experiment: human TLR2-specific NF-κB reporter gene assay; assay type: cell-based; conditions: for EC50: hTLR2-Agonistic Activity (EC50 in nM), human TLR2-specific reporter gene assay; for hTLR2-specific agonistic activity: reporter gene assays
aqueous solubility = assay type: physicochemical; conditions: water
[1] = stability of aqueous stocks / accelerated stability testing; assay type: physicochemical; conditions: for stability of aqueous stocks: aqueous stocks on storage
patients = conditions: cited from earlier work
[2] = system: human PBMCs or human whole blood; experiment: proinflammatory cytokine induction, 5-plex cytometric bead assays; assay type: cell-based; conditions: 5-plex cytometric bead assays (data not shown)
human PBMCs = experiment: 41-plex chemokine/cytokine immunoassay in hPBMC; assay type: cell-based; conditions: 12 h, 41-plex immunoassay
Procedure, shortened: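 Fresh human PBMCs were isolated on Ficoll-Hypaque gradients from venipuncture blood. Cells were plated at 10⁵ per well, stimulated 12 h with graded concentrations of test compound, with LPS as reference. Supernatants were collected by centrifugation and assayed in duplicate for 41 cytokines/chemokines by magnetic bead multiplex; intra-assay CV was 4–8%. Data are means of duplicates from a representative experiment.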

[3] = system: granulocytes and monocytes in human whole blood; experiment: CD11b upregulation by flow cytometry in whole human blood; assay type: cell-based; conditions: 1 h
Procedure, shortened: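 Heparin-anticoagulated whole blood from healthy volunteers was added to serial dilutions of test compound, with reference compounds and fRPMI negative controls, then held 1 h at 37 °C. Cells were stained with CD11b-PE/CD14-APC for 30 min at 4 °C in the dark, then lysed/fixed and washed twice in saline. 100,000 gated events were acquired. Granulocytes were gated by forward/side scatter, monocytes by CD14.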

rabbits = experiment: safety evaluation in rabbits; assay type: in vivo, rabbit
Procedure, shortened: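 Rabbits (n=3 per group) received test compound 100 μg/dose, LPS 1 μg/dose (positive control) or saline vehicle. Doses were in sterile saline without excipients, 0.5 mL, as an i.v. bolus into the marginal ear vein. Blood was drawn from the contralateral ear at 0, 2 and 6 h for total/differential leukocytes, band forms, hemoglobin and MCH. Core temperature was logged by rectal thermistor probe.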

[4] = system: ex vivo human blood models; conditions: cited from earlier work
rabbit models = conditions: cited from earlier work
[5] = system: murine models of immunization; conditions: cited from earlier work
[6] = single i.v. bolus, 38 100 μg, LPS 1 μg

Chain of human TLR2 (O60603 21-784): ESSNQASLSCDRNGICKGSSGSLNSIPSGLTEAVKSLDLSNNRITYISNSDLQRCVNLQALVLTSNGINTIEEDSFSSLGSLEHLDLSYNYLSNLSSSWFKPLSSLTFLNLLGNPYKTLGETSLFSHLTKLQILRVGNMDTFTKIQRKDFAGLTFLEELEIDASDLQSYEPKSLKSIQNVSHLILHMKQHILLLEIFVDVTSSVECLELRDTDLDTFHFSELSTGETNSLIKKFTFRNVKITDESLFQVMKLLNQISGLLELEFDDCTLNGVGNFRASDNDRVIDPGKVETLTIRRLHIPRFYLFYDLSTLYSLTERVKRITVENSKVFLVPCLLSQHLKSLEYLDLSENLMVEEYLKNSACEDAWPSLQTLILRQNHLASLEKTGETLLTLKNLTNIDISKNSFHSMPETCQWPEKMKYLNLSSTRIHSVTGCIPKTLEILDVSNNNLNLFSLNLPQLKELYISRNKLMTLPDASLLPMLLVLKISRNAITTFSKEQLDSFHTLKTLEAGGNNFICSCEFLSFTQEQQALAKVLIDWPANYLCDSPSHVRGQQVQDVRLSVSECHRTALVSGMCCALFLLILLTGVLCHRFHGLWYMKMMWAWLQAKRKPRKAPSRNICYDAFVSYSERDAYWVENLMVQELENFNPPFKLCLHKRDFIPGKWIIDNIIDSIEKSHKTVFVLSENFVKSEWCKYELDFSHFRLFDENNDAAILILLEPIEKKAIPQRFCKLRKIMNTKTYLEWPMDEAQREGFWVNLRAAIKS

Row | Molecule | EC50 (human TLR2) | hTLR2-specific agonistic activity (human TLR2) | aqueous solubility (aqueous solubility) | other results
1 | CCCCCCCCCCCCCCCC(=O)OCCSC[C@H](NC(C)=O)C(=O)N[C@@H](COS(=O)(=O)O)C(=O)OC [Compound 13, 2-(((R)-2-Acetamido-3-(((S)-1-methoxy-1-oxo-3-(sulfooxy)propan-2-yl)amino)-3-oxopropyl)thio)ethyl palmitate] | 5.84 nM | retained hTLR2-specific agonistic activity | highly water soluble | 
2 | CCCCCCCCCCCCCCCC(=O)OCCSC[C@H](NC(C)=O)C(=O)N[C@@H](COC(=O)c1cccnc1)C(=O)OC [Compound 15, (S)-2-((R)-2-Acetamido-3-((2-(palmitoyloxy)ethyl)thio)propanamido)-3-methoxy-3-oxopropyl nicotinate] | 0.75 nM | retained hTLR2-specific agonistic activity |  | 
3 | CCCCCCCCCCCCCCCC(=O)OCCSC[C@H](NC(C)=O)C(=O)N[C@@H](CCCCN)C(=O)OC [Compound 10, 2-(((R)-2-Acetamido-3-(((S)-6-amino-1-methoxy-1-oxohexan-2-yl)amino)-3-oxopropyl)thio)ethyl palmitate] | 1.5 nM |  | highly water soluble | stability of aqueous stocks [1]: significant loss of activity of aqueous stocks in less than a week
4 | CCCCCCCCCCCCCCCC(=O)OCCSC[C@H](NC(C)=O)C(=O)N[C@@H](COC(=O)[C@@H](N)CCCCN)C(=O)OC [Compound 12, 2-(((R)-2-Acetamido-3-(((S)-3-(((S)-2,6-diaminohexanoyl)oxy)-1-methoxy-1-oxopropan-2-yl)amino)-3-oxopropyl)thio)ethyl palmitate] | 1.5 nM | retained hTLR2-specific agonistic activity | highly water soluble | stability of aqueous stocks [1]: found to be unstable
5 | CCCCCCCCCCCCCCCCn1cc(CCSC[C@H](NC(C)=O)C(=O)N[C@@H](CO)C(=O)OC)nn1 [Compound 27, (S)-Methyl 2-((R)-2-acetamido-3-((2-(1-hexadecyl-1H-1,2,3-triazol-4-yl)ethyl)thio)propanamido)-3-hydroxypropanoate] | 1020 nM |  |  | 
6 | S-[2,3-bis(palmitoyloxy)-(2R)-propyl]-R-cysteinyl-GNNDESNISFKEK (X1-GNNDESNISFKEK) [Compound 1] |  |  |  | well tolerated dose, intra-tumoral injection (patients; ten patients with pancreas carcinomas, 20–30 μg injected during surgery): up to 20 μg; systemic side effects, intra-tumoral injection (patients; ten patients with pancreas carcinomas, 20–30 μg): no systemic side effects were noted; systemic side effects, application on punch biopsy skin lesions (patients; twelve patients, 0.125–1.0 μg): other than transient and self-limited erythema, no systemic side effects were noted
7 | CCCCCCCCCCCCCCCCOC(=O)NCCSC[C@H](NC(C)=O)C(=O)N[C@@H](CO)C(=O)OC [Compound 34, (2S,5R)-Methyl 5-acetamido-2-(hydroxymethyl)-4,11-dioxo-12-oxa-7-thia-3,10-diazaoctacosan-1-oate] | 0.065 nM |  |  | 
8 | CCCCCCCCCCCCCCCCOC(=O)NCCSC[C@H](NC(C)=O)C(=O)N[C@@H](CO)C(=O)NCCCN(C)C [Compound 38, Hexadecyl ((8S,11R)-11-acetamido-8-(hydroxymethyl)-2-methyl-7,10-dioxo-13-thia-2,6,9-triazapentadecan-15-yl)carbamate] | 0.25 nM |  |  | solubility (aqueous solubility): > 10000 µg/mL; chemical stability under accelerated stability testing conditions ([1]; accelerated stability testing): retained excellent chemical stability; proinflammatory cytokine signatures [2]: could not detect any significant proinflammatory cytokine signatures; chemokine induction (MCP-1, MCP-3, MDC, IL-8) (human PBMCs): prominent biphasic induction; CD11b upregulation in monocytes ([3]; CD14+ gated): strong monocytic CD11b upregulation; CD11b upregulation in neutrophils (granulocytes) ([3]; relative to 2): upregulated CD11b very potently; pyrogenicity (febrile response, core temperature) (rabbits; [6]): did not induce any such effects; total leukocyte and lymphocyte counts in peripheral blood (rabbits; [6]): did not induce any such effects; observable adverse effects, dose-escalation study (rabbits; up to 100 μg/animal, intramuscular or intravenous bolus): did not result in any observable adverse effects
9 | CCCCCCCCCCCCCCCC(=O)OCC(CSC[C@H](N)C(=O)N[C@@H](CO)C(=O)O)OC(=O)CCCCCCCCCCCCCCC (mixture of isomers) [Compound 2, S-[2,3-bis(palmitoyloxy)-(2RS)-propyl]-R-cysteinyl-S-serine] |  |  |  | levels of proinflammatory mediators such as TNF-α, IL-1β and IL-18 ([4]; earlier findings): virtually undetectable levels; pro-inflammatory activity (TNF-α, IL-1β, IL-6, IL-8 production) ([4]; ex vivo human blood models): devoid of any detectable pro-inflammatory activity; local reactogenicity and pyrogenicity (rabbit models): devoid of; adjuvanticity [5]: potently adjuvantic
10 | CCCCCCCCCCCCCc1cn(CCSC[C@H](NC(C)=O)C(=O)N[C@@H](CO)C(=O)OC)nn1 [Compound 24, (S)-Methyl 2-((R)-2-acetamido-3-((2-(4-tridecyl-1H-1,2,3-triazol-1-yl)ethyl)thio)propanamido)-3-hydroxypropanoate] | 290 nM |  |  | 
11 | CCCCCCCCCCCCCCCC(=O)NCCSC[C@H](NC(C)=O)C(=O)N[C@@H](CO)C(=O)OC [Compound 22, (S)-Methyl 2-((R)-2-acetamido-3-((2-palmitamidoethyl)thio)propanamido)-3-hydroxypropanoate] | 12.8 nM |  |  | 
12 | CCCCCCCCCCCCCCCC(=O)OCCSC[C@H](NC(C)=O)C(=O)N[C@@H](COC(=O)CCC(=O)O)C(=O)OC [Compound 14, (7S,10R)-10-Acetamido-7-(methoxycarbonyl)-4,9,16-trioxo-5,15-dioxa-12-thia-8-azahentriacontan-1-oic acid] | 0.65 nM | retained hTLR2-specific agonistic activity | highly water soluble | 
